Source: article PMC9063559 (RSC Advances, 2019)
pIC50: −log10 of the molar value.

Legend:
Assay type in all cases: cell-based
[1] = cytotoxicity against mammalian host cells; details: rat, rat skeletal myoblast L6 cells
Procedure, shortened: (§1)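 Test compounds were run in vitro in parallel against P. falciparum NF54 and K1, T. cruzi Tulahuen C4 amastigotes, T. b. rhodesiense STIB 900 trypomastigotes, L. donovani MHOM-ET-67/L82 amastigotes and rat L6 skeletal myoblasts. Each IC50 is the mean of two independent assays, with individual values within a factor of 2. Selectivity index = L6 IC50 ÷ P. falciparum IC50 for the respective strain.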

[2] = test system: Trypanosoma brucei rhodesiense (STIB 900 strain, trypomastigotes); assay: in vitro activity against Trypanosoma brucei rhodesiense; details: RHODESIENSE|STIB900, read-out: IC50 T. brucei rhodesiense
Procedure, shortened: as §1

[3] = test system: Leishmania donovani (MHOM-ET-67/L82, amastigotes); assay: in vitro activity against Leishmania donovani; details: read-out: IC50 L. donovani
Procedure, shortened: as §1

[4] = test system: Plasmodium falciparum (NF54 strain); assay: in vitro antiplasmodial activity, chloroquine-sensitive NF54 strain; details: NF54, read-out: IC50 P. falciparum (NF54 strain)
Procedure, shortened: as §1

COc1cc([C@@H]2c3cc4c(cc3[C@H](O)[C@H]3COC(=O)[C@H]23)OCO4)cc(OC)c1OC [Podophyllotoxin]
pIC50 [1]: 8.02

Nc1nc(N)nc(Nc2ccc([As]3SCC(CO)S3)cc2)n1 (stereo not shown) [Melarsoprol]
pIC50 [2]: 7.52

CCCCCCCCCCCCCCCCOP(=O)([O-])OCC[N+](C)(C)C [Miltefosine]
pIC50 [3]: 5.97

C[C@@H]1CC[C@H]2[C@@H](C)C(=O)O[C@@H]3O[C@@]4(C)CC[C@@H]1[C@]32OO4 [Artemisinin]
pIC50 [4]: 7.68
